Source: PubChem BioAssay (several laboratories)
Ecoli WT expand = growth inhibitors of E. coli BW25113 wild type | OD600 absorbance | 0.15% of 98,000 active | growth inhibition, % at 100 µM;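 active = growth inhibition above about 50% at one test dose, limit read from the data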;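 also: growth measured after 20 h incubation at 37 °C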
PostGolgi ctrl = inhibits growth of the yeast control strain; 5% of 98,000 active; inhibition, % at 10 µM; efflux-deficient yeast background strain, growth absorbance A615, 16 h
Cav3 T inh = blocks human Cav3.2 T-type calcium channel; O95180; Cav3.2-expressing cells, Fluo-4 calcium fluorescence FDSS; active compounds read low; B-score at 10 µM; 4% of 100,000 active;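 active = single-dose well whose peak fluorescence ratio is a statistical outlier from its plate by either plate-standardised score or position-corrected B-score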
tolC growth inh = growth inhibitors of E. coli BW25113 tolC mutant. growth inhibition, % at 10 µM (by protocol). OD615. 2.2% of 65,000 active;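 active = growth inhibition at or above a cutoff equal to the mean over every tested compound plus 3 SD, cut at about 60% in these data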;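 also: growth measured after 20 h incubation at 37 °C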
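Test system: tolC-deleted E. coli BW25113; medium: LB with kanamycin 50 µg/mL; compound: single-point testing at 10 µM; incubation: 20 h compound exposure of bacteria at 37 °C; signal: OD at 615 nm; evaluation: growth inhibition in percent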
PostGolgi yeast = growth inhibition of a yeast mutant, post-Golgi transport screen; post-Golgi transport phenotypic cell assay; inhibition, % at 10 µM; 0.9% of 98,000 active; AID 739;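 also: yeast cells grown in 1536-well plates; yeast grown about 18 h at 30C before absorbance read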
Large screens that a line does not name were inactive. An excerpt weighted towards active compounds, which were near 8.4% of everything screened. Rule as the data show it, unless noted: active = inhibition above about 30%; inactive = the rest.

Cc1cc(C)cc(SCc2noc(C(=O)NCCCN3CCOCC3)c2C(=O)NCCCN2CCOCC2)c1	none (no result: Ecoli WT expand, PostGolgi ctrl, tolC growth inh, PostGolgi yeast)
COc1ccc(NC(=O)C2C(=O)NC3(C)CC2c2ccccc2O3)cc1 (configuration not stated)	none
CCc1c(C)c(C#N)c2nc3ccccc3n2c1NCCN(C)C	PostGolgi ctrl 42
CC(=O)N1c2ccccc2C(=O)C1N1CCCCC1 (configuration not stated)	none
CSc1nc(-c2ccccc2)nc(N2CCCC2)c1C(C)=O	PostGolgi ctrl 39, tolC growth inh 75
COCn1c(-c2ccc(OC)cc2)nc2ccccc21	none (no result: Ecoli WT expand, PostGolgi ctrl, tolC growth inh, PostGolgi yeast)
Cc1ccc(S(=O)(=O)N(C)CC(O)Cn2c3ccccc3c3ccccc32)cc1 (configuration not stated)	PostGolgi ctrl 80 (no result: tolC growth inh)
O=C(COc1ccc(Br)cc1)N1CCC(c2ccccc2)C1 (configuration not stated)	Cav3 T inh -4.1 (no result: tolC growth inh)
Cc1cc2ncn(/N=C/c3ccc(-c4ccccc4)o3)c2cc1C	none (no result: tolC growth inh)
CCOC(=O)c1c(-c2cccs2)csc1NC(=O)c1ccncc1	none
CC1Cc2ccccc2N1C(=O)Cn1c(=O)oc2cc(S(=O)(=O)NC3CCCC3)ccc21 (configuration not stated)	Cav3 T inh -8.9, tolC growth inh 74
Fc1ccc(Cn2c(SCc3ccc(F)c(F)c3)nnc2C(F)(F)F)cc1	Cav3 T inh -3.79 (no result: tolC growth inh)
CCCc1ccc(OCc2ccc(C(=O)N3CCN(c4ccccn4)CC3)o2)c(OC)c1	PostGolgi ctrl 71, Cav3 T inh -4.9, tolC growth inh 100
O=C(Oc1ccccc1C(=O)Oc1ccccc1)c1ccco1	none
CCOCCCn1c(=S)[nH]c2cc(C(=O)N3CCN(C)CC3)ccc2c1=O	none
O=[N+]([O-])c1ccc(/C=N/Nc2nc(-c3ccccc3)c3cc(Br)ccc3n2)o1	PostGolgi ctrl 64 (no result: Cav3 T inh, tolC growth inh)
COc1cnc(N(C)C)nc1Sc1ccc(Cl)cc1	none (no result: tolC growth inh)
CC1(c2nnc(-c3ccccc3)o2)CC(c2ccc([N+](=O)[O-])cc2)=NO1 (configuration not stated)	none (no result: Ecoli WT expand, PostGolgi ctrl, tolC growth inh, PostGolgi yeast)
CCCCCOC(=O)c1ccc(NC(=O)c2ccco2)cc1	tolC growth inh 99 (no result: Cav3 T inh)
CC(c1ccccc1)C1C(C#N)=C(N)SC(N)=C1C#N (configuration not stated)	Cav3 T inh -5.03
CNC(=O)CSc1nc(N)c2c3c(sc2n1)CCC3	none (no result: tolC growth inh)
O=C(c1ccccc1)N1CCN2C(=O)c3ccccc3C12c1ccc(Cl)cc1 (configuration not stated)	Cav3 T inh -8.4 (no result: tolC growth inh)
Cc1nc(NC(=O)CSc2ccccc2N)sc1C	none
Cc1ccc(C2C(/C=C3/SC(=S)NC3=O)=C(c3cccs3)Oc3ccccc32)cc1 (configuration not stated)	none (no result: Cav3 T inh, tolC growth inh)
Cn1c(Cn2cnc3ccccc32)nnc1SCc1ccccc1	none
C=CCc1c(C)c(C#N)c2nc3ccccc3n2c1NCCN(C)C	PostGolgi ctrl 74, PostGolgi yeast 82
CC1CCN(c2nc(-c3ccccc3O)nc3ccccc23)CC1	none (no result: tolC growth inh)
COc1ccc(/C=N/NC(=O)c2cccc([N+](=O)[O-])c2)cc1OC(=O)c1ccc(C)cc1	Cav3 T inh -5.4 (no result: tolC growth inh)
O=C(NCc1ccc2c(c1)OCO2)c1cc2ncc(Br)cn2n1	none
CCC1(CC)Cc2ccccc2C(CC(=O)N2CCOCC2)=N1	none (no result: tolC growth inh)
CCN(CC)S(=O)(=O)c1ccc(C(=O)Nc2nnc(C(C)C)s2)cc1	none
COCCC(=O)NC12CC3CC(CC(C3)C1)C2	PostGolgi ctrl 35
O=C(NC1(C(=O)NC2CCCCC2)CCCCC1)c1ccccn1	PostGolgi ctrl 32 (no result: tolC growth inh)
Cc1ccc(SCc2[nH]nc3c2C2(C(=O)Nc4ccc([N+](=O)[O-])cc42)C(C#N)=C(N)O3)cc1 (configuration not stated)	PostGolgi ctrl 36 (no result: tolC growth inh)
Cc1ccc(/C=N/n2cnc3sc(-c4ccccc4)cc3c2=O)o1	PostGolgi yeast 65 (no result: tolC growth inh)
COc1ccc(-c2nsc3c(N4CCN(C(=O)c5ccco5)CC4)ncnc23)cc1	none
CCc1cc(=O)oc2cc(C)c(CN3CCCC(C)C3)c(O)c12 (configuration not stated)	PostGolgi yeast 33
O=C(c1cnccn1)N(c1ccccc1)C1(C(=O)NC2CCCCC2)CCCCC1	PostGolgi ctrl 33
CCOC(=O)c1ccc(NC(=O)c2ccc(CN3CCOCC3)cc2)cc1	PostGolgi yeast 94.1
CNc1sc(C(=O)c2cccs2)c(N)c1-c1nc2ccccc2s1	none
CCN(CCNC(=O)CN1CCN(Cc2ccc(Cl)cc2)C1=O)c1ccccc1	Cav3 T inh -4
O=C(COc1ccc(Cl)cc1)NCc1nnc(SCC(=O)N2CCCc3ccccc32)o1	none
COC(=O)c1ccc(Oc2cc(C)nc(NCc3ccccc3)n2)cc1	none
CCOC(=O)c1sc(NC(=O)CSc2n[nH]c(-c3ccc(Cl)cc3Cl)n2)c(C#N)c1C	none (no result: Cav3 T inh, tolC growth inh)
CCc1ccc2c(c1)/C(=C/C(=O)c1cccs1)C(=O)N2	PostGolgi ctrl 87, PostGolgi yeast 76 (no result: tolC growth inh)
C/C(=N/NS(=O)(=O)c1ccc(Br)cc1)c1ccc(NC(=O)c2ccc(C)o2)cc1	PostGolgi ctrl 41 (no result: tolC growth inh)
Cc1c(Nc2nc3ccccc3nc2N2CCN(c3ccccc3)CC2)c(=O)n(-c2ccccc2)n1C	PostGolgi ctrl 34
CCC(C)[C@H](N)c1cn([C@@H](CCCCN)C(=O)N2CCNCC2)nn1 (some centres not stated)	none (no result: Ecoli WT expand, PostGolgi ctrl, tolC growth inh, PostGolgi yeast)
C=CCN1C(=O)C2(C(C#N)=C(N)Oc3n[nH]c(CCC)c32)c2ccccc21 (configuration not stated)	none
Cc1cc(C)c2c(c1)/C(=C/C(=O)c1ccc(Br)s1)C(=O)N2	PostGolgi ctrl 71, PostGolgi yeast 103 (no result: tolC growth inh)
Cc1cc2n(n1)C(c1sccc1C)Nc1ccccc1-2 (configuration not stated)	none
Cc1cc(OCC(=O)N2CCc3ccccc3C2)c2c(-c3ccccc3)cc(=O)oc2c1	PostGolgi ctrl 51 (no result: tolC growth inh)
C[C@]12C(=O)N(c3ccc(Cl)cc3)C(=O)N1[C@@H]1c3ccccc3OC[C@@H]1[C@H]2c1ccccc1	none (no result: Ecoli WT expand, PostGolgi ctrl, tolC growth inh, PostGolgi yeast)
CN(CC(=O)NCCN1CCN(c2ccccc2)CC1)S(=O)(=O)c1ccc2c(c1)CCC(=O)N2	none (no result: tolC growth inh)
COc1ccc(OC)c(NS(=O)(=O)c2cc(OC)ccc2OC)c1	none
CC(C)CCNC(=O)C1CC(c2ccc(C(F)(F)F)cc2)=NO1 (configuration not stated)	none (no result: Ecoli WT expand, PostGolgi ctrl, tolC growth inh, PostGolgi yeast)
N#Cc1c(N2CCCCC2)nc(N)c2c(N)nc3c(c12)CC(c1ccccc1)O3 (configuration not stated)	PostGolgi ctrl 53 (no result: tolC growth inh)
Cc1cccc(NC(=S)NNC(=O)c2ccc(Br)o2)c1	none (no result: tolC growth inh)
O=c1c2cc(Br)cc(Br)c2oc2nc3n(c(=O)c12)CCCS3	PostGolgi ctrl 43 (no result: Cav3 T inh, tolC growth inh)
CC(C)(Oc1ccc(Cl)cc1)C(=O)OCC(=O)Nc1ncc(Cl)cc1Cl	Cav3 T inh -6.9 (no result: tolC growth inh)
CCS(=O)(=O)n1nc(-c2ccc(Cl)cc2)nc1SC	none (no result: tolC growth inh)
O=C(NC1CCN(C(=O)N2c3ccccc3Sc3ccccc32)CC1)c1ccco1	none
